The text below walks through data of ChEMBL document CHEMBL3612040, “Discovery of Selective Small Molecule Inhibitors of Monoacylglycerol Acyltransferase 3” (J Med Chem, 2015).

Data set [1] can be described thus: Lipophilicity, logD of the compound at pH 7.4. The class given is physicochemical. The note with it: buffer. In a few lines: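 Shake-flask octanol:water partition at pH 7.4, with MS analysis of samples.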
Data set [2] concerns Mus musculus. Nature of the data set: In-vivo inhibition of MGAT3-mediated TAG synthesis in human MGAT3 transgenic mouse assessed as reduction in incorporation of glycerol-d8 in to triolein expressed as atom percent excess at 200 mg/kg, po dosed 1 hr before of 100 mg/kg, iv glycerol-d8 and measured 30 mins post glycerol-d8 dosing and co-treated with 30 mg/kg for DGAT1 inhibitor-12 and 10 mg/kg for DGAT2 inhibitor-13 by LC-MS method. It is filed as functional, organism-based. In a few lines:
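Fed mice (wild type or human MOGAT3 transgenic) were studied between 8 AM and 12 PM. Inhibitors were given orally in 0.5% methyl cellulose in saline. After 1 h, D8-glycerol (10 mg/mL in saline) was injected into the tail vein. Blood was taken into EDTA 30 min later and plasma lipids extracted. D5-glycerol in triolein (18:1/18:1/18:1) was measured by LC/MS as atom percent excess, mean ± SE.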

Data set [3] deals with Voltage-gated inwardly rectifying potassium channel KCNH2 (Homo sapiens, UniProt Q12809). Nature of the data set: Inhibition of human ERG.
Data set [4] in a line: Genotoxicity in micronucleus (unknown origin) by micronucleus assay.
Data set [5] deals with Mus musculus. Nature of the data set: In-vivo inhibition of MGAT3-mediated TAG synthesis in human MGAT3 transgenic mouse assessed as reduction in incorporation of glycerol-d8 in to triolein expressed as atom percent excess at 200 mg/kg, po dosed 1 hr before of 100 mg/kg, iv glycerol-d8 and measured 30 mins post glycerol-d8 dosing by LC-MS method. It is filed as functional, organism-based. In a few lines: (§1)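 Fed mice (wild type or human MOGAT3 transgenic), studied 8 AM–12 PM. Oral dosing in 0.5% methyl cellulose in saline, alone or with DGAT1 inhibitor (30 mg/kg) and DGAT2 inhibitor (10 mg/kg). After 1 h, 100 mg/kg uniformly labelled D8-glycerol (10 mg/mL in saline) given by tail vein. EDTA plasma taken 30 min later; D5-glycerol enrichment in triolein (18:1/18:1/18:1) measured by LC/MS, reported as mean atom percent excess ± SE.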

A short description of data set [6]: Half life in mouse at 1 mg/kg, iv. The class given is ADME, organism-based. The note with it: in vivo. In a few lines:
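Single 1 mg/kg intravenous dose in mice; systemic clearance, volume of distribution and effective half-life derived from plasma pharmacokinetics.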

Data set [7] deals with T1, Peroxisome proliferator-activated receptor gamma (Homo sapiens, UniProt P37231).
T1 sequence (P37231 whole entry): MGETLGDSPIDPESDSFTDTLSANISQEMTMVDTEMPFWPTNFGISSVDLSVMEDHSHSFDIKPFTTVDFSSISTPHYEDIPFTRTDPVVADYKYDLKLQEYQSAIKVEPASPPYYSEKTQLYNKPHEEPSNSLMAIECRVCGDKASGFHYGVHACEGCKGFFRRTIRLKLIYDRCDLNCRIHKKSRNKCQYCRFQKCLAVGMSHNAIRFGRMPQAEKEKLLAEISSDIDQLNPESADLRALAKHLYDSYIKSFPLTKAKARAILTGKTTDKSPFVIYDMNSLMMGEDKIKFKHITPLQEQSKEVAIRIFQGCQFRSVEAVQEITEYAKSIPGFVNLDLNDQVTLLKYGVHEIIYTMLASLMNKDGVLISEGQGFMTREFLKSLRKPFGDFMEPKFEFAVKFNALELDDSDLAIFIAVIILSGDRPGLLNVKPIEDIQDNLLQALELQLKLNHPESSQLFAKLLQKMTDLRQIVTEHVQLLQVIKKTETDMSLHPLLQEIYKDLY
The experiment in a line: Inhibition of PPARgamma (unknown origin).

Data set [8] deals with T2, Diacylglycerol O-acyltransferase 2 (Homo sapiens, UniProt Q96PD7).
T2 sequence (Q96PD7 whole entry): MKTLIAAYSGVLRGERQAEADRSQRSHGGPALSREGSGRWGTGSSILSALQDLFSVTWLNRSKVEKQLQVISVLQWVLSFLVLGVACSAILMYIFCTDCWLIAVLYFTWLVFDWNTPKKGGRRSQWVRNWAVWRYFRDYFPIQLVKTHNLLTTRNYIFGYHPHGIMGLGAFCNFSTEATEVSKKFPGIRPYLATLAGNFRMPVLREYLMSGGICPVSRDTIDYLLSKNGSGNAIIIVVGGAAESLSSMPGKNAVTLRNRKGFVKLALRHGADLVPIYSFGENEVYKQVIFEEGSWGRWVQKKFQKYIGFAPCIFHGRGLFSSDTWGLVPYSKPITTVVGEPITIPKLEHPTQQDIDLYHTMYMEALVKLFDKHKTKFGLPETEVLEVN
The experiment in a line: Inhibition of DGAT2 (unknown origin) using [1-14C]decanoyl-CoA and didecanoyl-sn-glycerol substrates incubated for 40 mins. In a few lines:
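DGAT2 membrane fraction (0.01 mg/mL) in 100 mM Hepes-NaOH pH 7.4, 20 mM MgCl2, 200 nM MAFP. Compound first held 20 min with 0.04% fatty-acid-free BSA, then preincubated 120 min at RT with enzyme. Started with 30 µM [1-14C]decanoyl-CoA and 125 µM 1,2-didecanoyl-sn-glycerol; ran 40 min at RT, acid-stopped. Labelled TAG read by scintillation after phase partitioning.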

The target of data set [9] is Cytochrome P450 2D6 (Homo sapiens, UniProt P10635). The experiment in a line: Inhibition of human CYP2D6. It is filed as ADME.
A short description of data set [10]: Oral bioavailability in mouse at 5 mg/kg. The class given is ADME, organism-based. The following applies: in vivo.
Data set [11] addresses T3, Diacylglycerol O-acyltransferase 1 (Homo sapiens, UniProt O75907).
T3 sequence (O75907 whole entry): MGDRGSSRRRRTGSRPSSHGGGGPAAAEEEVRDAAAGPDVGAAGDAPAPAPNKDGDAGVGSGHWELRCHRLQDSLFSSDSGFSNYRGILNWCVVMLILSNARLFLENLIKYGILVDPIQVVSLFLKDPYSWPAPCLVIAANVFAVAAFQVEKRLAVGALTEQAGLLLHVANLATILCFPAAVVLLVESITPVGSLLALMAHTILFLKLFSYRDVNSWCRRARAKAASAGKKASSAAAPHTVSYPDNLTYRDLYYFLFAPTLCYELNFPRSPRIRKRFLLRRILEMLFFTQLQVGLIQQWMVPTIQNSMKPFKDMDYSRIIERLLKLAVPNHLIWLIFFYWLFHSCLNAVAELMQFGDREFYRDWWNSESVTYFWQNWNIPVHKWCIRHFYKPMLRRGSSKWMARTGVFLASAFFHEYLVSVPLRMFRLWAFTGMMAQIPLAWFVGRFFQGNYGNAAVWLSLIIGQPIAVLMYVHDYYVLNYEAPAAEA
Nature of the data set: Inhibition of DGAT1 (unknown origin) assessed as effect on incorporation of [1-14C]decanoyl moiety into TG using [1-14C]decanoyl-CoA and 1,2-didecanoyl-sn-glycerol as substrates.

Data set [12] can be described thus: Apparent permeability in RRCK cells. The class given is ADME, cell-based, Canis lupus familiaris, MDCKII-LE. The following applies: dog, MDCK.
Data set [13] is described as follows: Intrinsic clearance in human liver microsomes. It is filed as ADME. The note with it: read-out: CLH. For orientation: Liver microsomes are vesicles of endoplasmic reticulum, rich in cytochrome P450 enzymes.
Data set [14] relates to Mus musculus. The experiment in a line: Effect on incorporation of glycerol-d8 into triolein in wild type mouse by measuring atom percent excess at 200 mg/kg, po dosed 1 hr before of 100 mg/kg, iv glycerol-d8 and measured 30 mins post glycerol-d8 dosing by LC-MS method. It is filed as functional, organism-based. In outline: as §1
The nature of data set [15]: Cmax in mouse at 5 mg/kg, po. The note with it: in vivo. The arrangement: dose 5 mg/kg, route oral. It is filed as ADME, organism-based.

A word on the logD: it is lipophilicity at a set pH, counting ionised and neutral species. Low values mean lower lipophilicity, high ones higher lipophilicity. By half-life is commonly meant the time needed for the level to fall by half in the phase considered. Usually IC50 stands for the concentration that inhibits the measured activity by half. Broadly, the bioavailability is dose-corrected exposure relative to a reference, in per cent. Read a low bioavailability as little systemic uptake. A word on the Papp: it is the rate of passage across a membrane or cell layer, normalised by area and donor concentration. In general, Cmax refers to the highest concentration seen after dosing.

Calls of active or inactive are those of the source.

Cytochrome P450 2D6, sequence (P10635 whole entry): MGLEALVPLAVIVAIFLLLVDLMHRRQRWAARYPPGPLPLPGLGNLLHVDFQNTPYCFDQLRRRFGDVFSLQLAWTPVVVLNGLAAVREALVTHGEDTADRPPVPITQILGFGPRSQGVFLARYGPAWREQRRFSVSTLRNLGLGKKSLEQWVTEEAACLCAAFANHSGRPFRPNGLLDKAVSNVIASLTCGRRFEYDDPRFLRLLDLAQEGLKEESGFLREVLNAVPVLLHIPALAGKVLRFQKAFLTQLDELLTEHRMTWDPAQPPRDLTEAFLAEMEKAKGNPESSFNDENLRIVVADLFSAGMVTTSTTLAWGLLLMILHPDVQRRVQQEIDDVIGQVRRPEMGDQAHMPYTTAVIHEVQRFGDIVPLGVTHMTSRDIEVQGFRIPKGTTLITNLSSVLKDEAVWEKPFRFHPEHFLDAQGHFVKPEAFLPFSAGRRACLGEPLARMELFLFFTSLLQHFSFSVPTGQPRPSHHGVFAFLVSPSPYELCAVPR
Voltage-gated inwardly rectifying potassium channel KCNH2, sequence (Q12809 whole entry): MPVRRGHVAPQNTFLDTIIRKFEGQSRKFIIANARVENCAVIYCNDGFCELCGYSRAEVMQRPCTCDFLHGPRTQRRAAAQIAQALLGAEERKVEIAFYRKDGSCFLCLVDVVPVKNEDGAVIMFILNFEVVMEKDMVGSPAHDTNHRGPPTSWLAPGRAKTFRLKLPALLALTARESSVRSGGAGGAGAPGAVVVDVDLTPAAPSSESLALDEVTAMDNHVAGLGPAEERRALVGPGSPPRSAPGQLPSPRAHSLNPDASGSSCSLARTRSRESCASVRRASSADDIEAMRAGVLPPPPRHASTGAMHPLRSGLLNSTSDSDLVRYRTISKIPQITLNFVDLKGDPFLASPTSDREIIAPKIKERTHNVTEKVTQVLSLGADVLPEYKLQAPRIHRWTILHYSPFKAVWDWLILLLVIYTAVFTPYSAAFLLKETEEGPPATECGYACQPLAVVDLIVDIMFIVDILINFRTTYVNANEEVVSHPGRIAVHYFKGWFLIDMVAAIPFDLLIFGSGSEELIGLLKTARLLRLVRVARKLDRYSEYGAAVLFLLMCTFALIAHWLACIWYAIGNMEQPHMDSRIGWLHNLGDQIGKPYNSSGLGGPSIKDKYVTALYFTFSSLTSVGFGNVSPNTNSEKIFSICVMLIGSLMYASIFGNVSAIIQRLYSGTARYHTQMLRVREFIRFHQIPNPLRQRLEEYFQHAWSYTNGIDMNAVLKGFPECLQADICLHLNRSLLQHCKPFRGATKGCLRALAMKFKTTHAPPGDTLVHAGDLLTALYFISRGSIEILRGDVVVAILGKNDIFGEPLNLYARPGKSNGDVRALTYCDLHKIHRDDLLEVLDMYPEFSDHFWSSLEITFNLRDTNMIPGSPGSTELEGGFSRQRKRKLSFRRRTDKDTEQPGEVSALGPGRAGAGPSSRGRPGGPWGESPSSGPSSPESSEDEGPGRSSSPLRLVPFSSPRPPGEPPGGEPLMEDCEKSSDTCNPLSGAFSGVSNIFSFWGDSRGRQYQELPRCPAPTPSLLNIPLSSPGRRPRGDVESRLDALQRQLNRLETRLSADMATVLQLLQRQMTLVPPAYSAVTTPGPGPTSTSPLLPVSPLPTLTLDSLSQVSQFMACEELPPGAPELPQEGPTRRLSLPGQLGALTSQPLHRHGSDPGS

As for `COc1cccc(CC(=O)N2Cc3ccc(S(=O)(=O)Nc4cnn(C5CCC5)n4)cc3C2)c1`, the logD in data set [1] amounted to 1.7. Also, the inhibition result in data set [2] is “Active”. Moreover, the “inhibition (INH)” value in data set [3] and in [9] was “Not Active” each time. Further, the Activity result in data set [4] is given as “Non-toxic”. Also, the inhibition entry in data set [5] was “inactive”. In [6], this molecule had a half-life of 1.4 h. In addition, the values for the IC50 in data set [7], in [8] and in [11] were 4 µM, over 100 µM and over 50 µM, respectively. Further, in data set [10], the bioavailability came out at 74%. For the same molecule, the Papp in [12] was 12 ×10⁻⁶ cm/s. Besides, in data set [13], the microsomal CLint was determined as 22 µL/min/mg. Also, the result in data set [14] was inactive. In data set [15], the Cmax is 9300 ng/mL.
